From ChEMBL document CHEMBL4387780, “Molecular and cellular studies evaluating a potent 2-cyanoindolizine catechol diether NNRTI targeting wildtype and Y181C mutant HIV-1 reverse transcriptase” (Bioorg Med Chem Lett, 2019) come the findings set out here.

Series [1] can be described thus: Solubility of the compound in water at pH 7. Format: physicochemical.
The nature of series [2]: Cytotoxicity against human MT2 cells infected with HIV1 NL4-3 harboring Y181C mutant measured 48 hrs by MTT assay. Format: cell-based. Background: Tetrazolium assays rely on reduction of a dye to a coloured formazan, in cell work by metabolically active cells.
Series [3] has as its system Human immunodeficiency virus 1. Put plainly: Antiviral activity against HIV1 NL4-3 harboring Y181C mutant infected in human MT2 cells measured 5 days post-infection by MTT assay.
The subject of series [4] is Human immunodeficiency virus 1. Briefly: Antiviral activity against wild-type HIV1 NL4-3 infected in human MT2 cells measured 5 days post-infection by MTT assay. As to conditions: for EC50: Human immunodeficiency virus 1, NL4-3, MT2, 5 days; call rule not given here.
The target of series [5] is Human immunodeficiency virus type 1 reverse transcriptase (Human immunodeficiency virus 1, UniProt Q72547). Briefly: Inhibition of recombinant HIV1 reverse transcriptase p66/p51 expressed in Escherichia coli BL21 (DE3) pLysS cells preincubated followed by primer/template addition and measured after 30 mins by picogreen dye-based fluorescence assay. In a few lines: (§1)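 RT pre-incubated with inhibitor at increasing concentrations to allow binding. Reaction started by adding substrate and co-substrates, run 30 min at 10 nM active-site RT, then quenched with EDTA. dsDNA product read as RFU with PicoGreen dye. Each concentration in triplicate, with a pre-quenched negative control. IC50 from a quadratic inhibition curve fit.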

The target in series [6] is Human immunodeficiency virus type 1 reverse transcriptase (Human immunodeficiency virus 1, UniProt Q72547, Y181C). Put plainly: Inhibition of recombinant HIV1 reverse transcriptase p66/p51 Y181C mutant expressed in Escherichia coli BL21 (DE3) pLysS cells preincubated followed by primer/template addition and measured after 30 mins by picogreen dye-based fluorescence assay. In a few lines: as §1

A short description of series [7]: Cytotoxicity against human MT2 cells infected with wild-type HIV1 NL4-3 measured 48 hrs by MTT assay. Format: cell-based.
The mark [8] stands for this setting: Human immunodeficiency virus 1, NL4-3, MT2, 5 days, read-out: EC50.

In brackets after ≈: the same amount, converted by molar mass.

In general, solubility refers to how much of the substance goes into solution per volume. In series [1], `Cc1cc(C#N)cc(C)c1Oc1nc(Nc2ccc(C#N)cc2)nc(N)c1Br` [ETRAVIRINE] displayed a solubility of under 1 µg/mL.

The CC50 is the concentration that lowers cell viability or growth by half. A high value points to lower toxicity to the cells. As usually defined, the EC50 is the concentration at which the effect is half-maximal. As usually defined, the IC50 is the midpoint of a concentration-inhibition curve. As for `N#Cc1cc2c(Oc3ccc(F)cc3OCCn3ccc(=O)[nH]c3=O)cc(F)cn2c1`, the CC50 at 48 h in series [2] worked out at 55000 nM; in series [7], 90000 nM. Also, the Activity result in series [3] and in series [4] was “Dose-dependent effect” in each case. In addition, the EC50 in series [3] (setting [8]) was found to be 3.2 nM; in series [4] it was 4.7 nM. Besides, the IC50 was determined as 4.5 nM in series [5] and 5.5 nM in series [6]. The molecule further had a solubility in series [1] of 43.8 µg/mL (≈ 103 µM).

Consider `Cc1cc(/C=C/C#N)cc(C)c1Nc1ccnc(Nc2ccc(C#N)cc2)n1` [RILPIVIRINE], for which the EC50 in series [3] (setting [8]) was […]. In addition, half-maximal cytotoxicity in series [7] (CC50 at 48 h) was put at 8000 nM.

In the case of `Cc1ccnc2c1NC(=O)c1cccnc1N2C1CC1` [NEVIRAPINE], the EC50 result in series [3] is “Not Active”; in series [4] it was 300 nM. Moreover, the CC50 at 48 h in series [7] is over 100000 nM.
